Data reported in ChEMBL document CHEMBL4038284, “Synthesis of novel quinoline-based 4,5-dihydro-1H-pyrazoles as potential anticancer, antifungal, antibacterial and antiprotozoal agents” (Eur J Med Chem, 2017).
≈ marks a conversion by molar mass, not a printed value.

What was measured:
[1] = system: Leishmania panamensis; test: Antileshmanial activity against EpiR/GFP fused Leishmania panamensis MHOM/CO/87/UA140 intracellular amastigotes infected in human […] cells after 72 hrs by flow cytometric method; format: functional, cell-based; details: MHOM/CO/87/UA140, 72 h
Procedure, shortened: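 PMA-treated U-937 cells (3 × 10^5 cells/mL) infected with stationary-phase GFP L. panamensis promastigotes (15:1), 3 h at 34 °C, then washed. After 24 h, compounds added at 50, 12.5, 3.125 and 0.78 µg/mL for 72 h at 37 °C. EC50 by Probit; triplicate, two experiments.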

[2] = system: Candida albicans; test: Antifungal activity against Candida albicans ATCC 10231 incubated for 48 hrs under dark condition by broth microdilution method; format: functional; details: ATCC 10231, 48 h
Procedure, shortened: (§1)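 CLSI M27-A3 broth microdilution in RPMI-1640, DMSO ≤1%, compounds at 250-0.98 µg/mL final. Inoculum 1-5 × 10^3 CFU/mL. Incubated 48 h at 30 °C in a moist dark chamber, read at OD405. MIC80 and MIC50 taken from % inhibition dose-response curves (mean ± SEM, triplicate). Amphotericin B was the positive control.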

[3] = system: Neisseria gonorrhoeae; test: Antibacterial activity against beta lactamase positive Neisseria gonorrhoeae ATCC 31426 by oxidase test; format: functional
Procedure, shortened: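 Agar dilution MIC on GC agar with 1% isovitalex containing increasing compound concentrations. Plates inoculated with about 1×10^4 CFU (5 µL). MIC is the lowest concentration that inhibited growth, with growth confirmed by oxidase test. Run in duplicate, repeated at least three times.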

[4] = system: Cryptococcus neoformans; test: Growth inhibition of Cryptococcus neoformans ATCC 32264 at 15.62 ug/ml incubated for 48 hrs under dark condition by broth microdilution method relative to control; format: functional; details: ATCC 32264, 48 h, read-out: GI
Procedure, shortened: (§2)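 CLSI M27-A3 broth microdilution in RPMI-1640, DMSO ≤1%. Inoculum 1-5 × 10^3 CFU/mL. Incubated 48 h at 30 °C, dark. % inhibition = 100 − (OD405 test − sterility control)/(OD405 growth control − sterility control), with growth and sterility control wells. Triplicate.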

[5] = system: Candida albicans; test: Growth inhibition of Candida albicans ATCC 10231 at 31.25 ug/ml incubated for 48 hrs under dark condition by broth microdilution method relative to control; format: functional; details: ATCC 10231, 48 h, read-out: GI; procedure, shortened: as §2
[6] = system: Trypanosoma cruzi; test: Antitrypanosomal activity against Trypanosoma cruzi Tulahuen intracellular amastigote harboring LacZ infected in human U937 cells after 72 hrs by CPRG/Nonidet reagent based spectrophotometric method; format: functional, cell-based; details: U-937, 72 h
Procedure, shortened: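 U-937 cells at 2.5 × 10^5 cells/mL in RPMI-1640 with 10% serum and 0.1 µg/mL PMA were infected with β-galactosidase-transfected Tulahuen epimastigotes at 5 parasites per cell. Infected cells were exposed to 50, 12.5, 3.125 and 0.78 µg/mL for 72 h. CPRG (100 uM) and 0.1% Nonidet P-40 were added for 3 h, read at 570 nm. EC50 by Probit. Triplicate, at least two experiments; benznidazole as reference.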

[7] = system: Pseudomonas aeruginosa; test: Antibacterial activity against Pseudomonas aeruginosa ATCC 27853 after 24 hrs by resazurin dye based microdilution assay; format: functional; details: ATCC 27853, 24 h
Procedure, shortened: (§3)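 MIC taken as the lowest concentration giving visible inhibition and/or by resazurin (1 mg/mL). Gentamicin was the control. Run in duplicate, repeated at least three times.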

[8] = system: Candida albicans; test: Growth inhibition of Candida albicans ATCC 10231 at 62.5 ug/ml incubated for 48 hrs under dark condition by broth microdilution method relative to control; format: functional; details: ATCC 10231, 48 h, read-out: GI; procedure, shortened: as §2
[9] = system: Cryptococcus neoformans; test: Antifungal activity against Cryptococcus neoformans ATCC 32264 incubated for 48 hrs under dark condition by broth microdilution method; format: functional; details: ATCC 32264, 48 h; procedure, shortened: as §1
[10] = system: Candida albicans; test: Growth inhibition of Candida albicans ATCC 10231 at 3.4 ug/ml incubated for 48 hrs under dark condition by broth microdilution method relative to control; format: functional; details: ATCC 10231, 48 h, read-out: GI
[11] = system: Cryptococcus neoformans; test: Growth inhibition of Cryptococcus neoformans ATCC 32264 at 3.4 ug/ml incubated for 48 hrs under dark condition by broth microdilution method relative to control; format: functional; details: ATCC 32264, 48 h, read-out: GI
[12] = system: Plasmodium falciparum; test: Antiplasmodial activity against chloroquine-sensitive Plasmodium falciparum 3D7 assessed as reduction in parasitic LDH activity after 48 hrs by Malstat reagent based […] method; format: functional; details: 3D7, 48 h
Procedure, shortened: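 Unsynchronized P. falciparum 3D7 at 0.5% parasitemia and 1% hematocrit in RPMI with 3% Albumax II. Exposed to 100, 25, 6.25 and 1.56 µg/mL for 48 h at 37 °C under 90% N2/5% CO2/5% O2. After three freeze-thaw cycles, LDH measured with Malstat and NBT/PES, 1 h in the dark, read at 650 nm. IC50 by Probit; triplicate, ≥2 experiments.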

[13] = system: Cryptococcus neoformans; test: Growth inhibition of Cryptococcus neoformans ATCC 32264 at 7.8 ug/ml incubated for 48 hrs under dark condition by broth microdilution method relative to control; format: functional; details: ATCC 32264, 48 h, read-out: GI; procedure, shortened: as §2
[14] = system: Klebsiella pneumoniae; test: Antibacterial activity against carbapenemase positive Klebsiella pneumoniae BAA 1705 after 24 hrs by resazurin dye based microdilution assay; format: functional; details: BAA 1705, 24 h; procedure, shortened: as §3
[15] = system: Escherichia coli; test: Antibacterial activity against Escherichia coli ATCC 25922 after 24 hrs by resazurin dye based microdilution assay; format: functional; details: ATCC 25922, 24 h; procedure, shortened: as §3
[16] = system: Candida albicans; test: Growth inhibition of Candida albicans ATCC 10231 at 15.62 ug/ml incubated for 48 hrs under dark condition by broth microdilution method relative to control; format: functional; details: ATCC 10231, 48 h, read-out: GI; procedure, shortened: as §2
[17] = system: Cryptococcus neoformans; test: Growth inhibition of Cryptococcus neoformans ATCC 32264 at 125 ug/ml incubated for 48 hrs under dark condition by broth microdilution method relative to control; format: functional; details: ATCC 32264, 48 h, read-out: GI; procedure, shortened: as §2
[18] = system: Staphylococcus aureus; test: Antibacterial activity against vancomycin-intermediate Staphylococcus aureus after 24 hrs by resazurin dye based microdilution assay; format: functional; procedure, shortened: as §3
[19] = system: Klebsiella pneumoniae; test: Antibacterial activity against ESBL positive Klebsiella pneumoniae ATCC 700603 after 24 hrs by resazurin dye based microdilution assay; format: functional; details: Klebsiella pneumoniae, 700603, 24 h; procedure, shortened: as §3
[20] = system: Cryptococcus neoformans; test: Growth inhibition of Cryptococcus neoformans ATCC 32264 at 31.25 ug/ml incubated for 48 hrs under dark condition by broth microdilution method relative to control; format: functional; details: ATCC 32264, 48 h, read-out: GI; procedure, shortened: as §2
[21] = system: Cryptococcus neoformans; test: Growth inhibition of Cryptococcus neoformans ATCC 32264 at 62.5 ug/ml incubated for 48 hrs under dark condition by broth microdilution method relative to control; format: functional; details: ATCC 32264, 48 h, read-out: GI; procedure, shortened: as §2
[22] = system: Candida albicans; test: Growth inhibition of Candida albicans ATCC 10231 at 125 ug/ml incubated for 48 hrs under dark condition by broth microdilution method relative to control; format: functional; details: ATCC 10231, 48 h, read-out: GI; procedure, shortened: as §2
[23] = system: Cryptococcus neoformans; test: Growth inhibition of Cryptococcus neoformans ATCC 32264 at 250 ug/ml incubated for 48 hrs under dark condition by broth microdilution method relative to control; format: functional; details: ATCC 32264, 48 h, read-out: GI; procedure, shortened: as §2
[24] = system: U-937; test: Cytotoxicity against human U937 cells after 72 hrs by MTT assay; format: cell-based; details: u-937, 72 h
Procedure, shortened: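 Exponentially growing U-937 at 1 × 10^5 cells/mL in RPMI-1640 with 10% FBS were exposed to 200, 50, 12.5 and 3.125 µg/mL for 72 h at 37 °C, 5% CO2. MTT for 3 h, stopped with isopropanol/SDS, formazan read at 570 nm, blank-corrected. LC50 by Probit from % viability against untreated cells. Triplicate, at least two independent experiments.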

[25] = system: Staphylococcus aureus; test: Antibacterial activity against methicillin-resistant Staphylococcus aureus ATCC 43300 after 24 hrs by resazurin dye based microdilution assay; format: functional; details: ATCC 43300, 24 h
Procedure, shortened: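 Broth microdilution in Mueller Hinton broth, inoculum 5 × 10^5 – 8 × 10^5. Compound stocks diluted in MHB with 5% DMSO and 0.1% Tween 80. Incubation 24 h at 35-37 °C. MIC is the lowest concentration with visible growth inhibition and/or by resazurin (1 mg/mL) read-out. Gentamicin as control. Run in duplicate, replicated at least three times.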

[26] = system: Candida albicans; test: Growth inhibition of Candida albicans ATCC 10231 at 7.8 ug/ml incubated for 48 hrs under dark condition by broth microdilution method relative to control; format: functional; details: ATCC 10231, 48 h, read-out: GI; procedure, shortened: as §2
[27] = system: Candida albicans; test: Growth inhibition of Candida albicans ATCC 10231 at 250 ug/ml incubated for 48 hrs under dark condition by broth microdilution method relative to control; format: functional; details: ATCC 10231, 48 h, read-out: GI; procedure, shortened: as §2
[28] = system: Staphylococcus aureus; test: Antibacterial activity against methicillin-sensitive Staphylococcus aureus ATCC 25923 after 24 hrs by resazurin dye based microdilution assay; format: functional; details: ATCC 25923, 24 h; procedure, shortened: as §3

SMILES | EC50 [1] [µg/mL] | MIC50 [2] [µg/mL] | MIC80 [2] [µg/mL] | MIC [3] [µg/mL] | inhibition of growth at 15.62 µg/mL [4] [%] | inhibition of growth at 31.25 µg/mL [5] [%] | EC50 [6] [µg/mL] | MIC [7] [µg/mL] | inhibition of growth at 62.5 µg/mL [8] [%] | MIC50 [9] [µg/mL] | MIC80 [9] [µg/mL] | inhibition of growth at 3.4 µg/mL [10] [%] | inhibition of growth at 3.4 µg/mL [11] [%] | EC50 [12] [µg/mL] | inhibition of growth at 7.8 µg/mL [13] [%] | MIC [14] [µg/mL] | MIC [15] [µg/mL] | inhibition of growth at 15.62 µg/mL [16] [%] | inhibition of growth at 125 µg/mL [17] [%] | MIC [18] [µg/mL] | further results
CC(=O)N1N=C(c2ccc(Cl)cc2)CC1c1cccc(Nc2ccnc3cc(Cl)ccc23)c1 (stereo not given) | 5.53 (≈ 11.6 µM) | ≥ 250 | ≥ 250 | > 1000 | 18.7 | 21.6 | 6.57 (≈ 13.8 µM) | > 1000 | 22.5 | 125 (≈ 263 µM) | 250 (≈ 526 µM) | 14.7 | 11.1 | 26.3 (≈ 55.4 µM) | 26.7 | > 1000 | > 1000 | 20 | 53.4 | > 1000 | MIC [19]: > 1000 µg/mL; inhibition of growth at 31.25 µg/mL [20]: 28.1%; inhibition of growth at 62.5 µg/mL [21]: 32.2%; inhibition of growth at 125 µg/mL [22]: 38.8%; inhibition of growth at 250 µg/mL [23]: 100%; LC50 [24]: 17 µg/mL (≈ 35.8 µM); MIC [25]: > 1000 µg/mL; inhibition of growth at 7.8 µg/mL [26]: 19.6%; inhibition of growth at 250 µg/mL [27]: 40.9%; MIC [28]: > 1000 µg/mL
COc1cc(C2=NN(c3cc(Cl)cc(Cl)c3)C(c3cccc(Nc4ccnc5cc(Cl)ccc45)c3)C2)cc(OC)c1OC (stereo not given) | 16.5 (≈ 26 µM) | ≥ 250 | ≥ 250 | > 1000 | 3.54 | 5.79 | 21.9 (≈ 34.6 µM) | > 1000 | 5.81 | ≥ 250 | ≥ 250 | 0.27 | 0 | 10.9 (≈ 17.2 µM) | 3.27 | > 1000 | > 1000 | 2.69 | 6.13 | > 1000 | MIC [19]: > 1000 µg/mL; inhibition of growth at 31.25 µg/mL [20]: 3.54%; inhibition of growth at 62.5 µg/mL [21]: 3.82%; inhibition of growth at 125 µg/mL [22]: 10.6%; inhibition of growth at 250 µg/mL [23]: 25.6%; LC50 [24]: > 200 µg/mL; MIC [25]: > 1000 µg/mL; inhibition of growth at 7.8 µg/mL [26]: 1.1%; inhibition of growth at 250 µg/mL [27]: 20.3%; MIC [28]: > 1000 µg/mL
